Results on 31 compounds are retold here after paper PMC7114883 (ACS Omega, 2020).

In data set [1] the test system is P. falciparum NF54. In words: In vitro antiplasmodium assay. The following applies: for in vitro antiplasmodium activity (in words): authors' Pf assays. The format is cell-based, Plasmodium falciparum.
The nature of data set [2]: Aqueous solubility, miniaturized shake flask method. In kind it is physicochemical. The note with it: aqueous solution, 25 °C, thermodynamic from solid.
For data set [3], the target named is hERG channel (Homo sapiens, UniProt Q12809). Put plainly: hERG channel inhibition. The format is biochemical.
Chain of hERG channel (Q12809 whole entry): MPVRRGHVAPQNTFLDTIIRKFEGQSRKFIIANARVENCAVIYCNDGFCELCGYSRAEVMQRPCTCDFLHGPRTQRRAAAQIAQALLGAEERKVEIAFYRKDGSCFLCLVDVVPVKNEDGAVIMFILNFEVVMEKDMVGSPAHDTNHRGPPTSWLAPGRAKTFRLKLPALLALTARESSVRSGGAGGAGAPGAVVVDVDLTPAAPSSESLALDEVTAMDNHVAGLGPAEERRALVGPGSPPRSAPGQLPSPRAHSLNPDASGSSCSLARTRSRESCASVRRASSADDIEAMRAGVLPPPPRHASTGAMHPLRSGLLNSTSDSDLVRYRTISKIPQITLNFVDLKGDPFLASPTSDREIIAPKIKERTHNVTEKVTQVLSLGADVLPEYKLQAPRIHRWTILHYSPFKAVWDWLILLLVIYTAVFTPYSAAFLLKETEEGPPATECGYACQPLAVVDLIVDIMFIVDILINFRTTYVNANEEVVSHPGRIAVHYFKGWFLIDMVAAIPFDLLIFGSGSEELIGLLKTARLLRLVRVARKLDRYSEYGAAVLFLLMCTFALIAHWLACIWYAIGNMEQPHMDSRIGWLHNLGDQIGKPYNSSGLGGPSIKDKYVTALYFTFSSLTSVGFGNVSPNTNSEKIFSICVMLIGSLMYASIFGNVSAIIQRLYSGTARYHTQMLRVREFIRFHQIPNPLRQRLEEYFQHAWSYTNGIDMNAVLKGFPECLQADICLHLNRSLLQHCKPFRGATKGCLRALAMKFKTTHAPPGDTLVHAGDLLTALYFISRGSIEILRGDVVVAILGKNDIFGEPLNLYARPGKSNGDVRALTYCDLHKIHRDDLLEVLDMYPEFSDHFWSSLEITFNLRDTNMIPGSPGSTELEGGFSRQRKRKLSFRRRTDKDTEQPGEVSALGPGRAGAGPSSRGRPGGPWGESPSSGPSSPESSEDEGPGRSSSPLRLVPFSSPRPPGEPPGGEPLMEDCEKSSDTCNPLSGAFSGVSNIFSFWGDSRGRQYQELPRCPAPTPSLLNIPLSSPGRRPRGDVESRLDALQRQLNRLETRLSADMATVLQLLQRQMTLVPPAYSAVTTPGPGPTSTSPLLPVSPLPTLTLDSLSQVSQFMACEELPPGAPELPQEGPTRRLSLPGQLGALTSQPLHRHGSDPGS
Data set [4] is described as follows: Microsomal metabolic stability, human liver microsomes. The format is in vitro ADME. The note with it: pooled human liver microsomes, pH 7.4. In short, it runs like this:
(§1)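 Test compound at 0.1 μM incubated at 37 °C, in duplicate, with liver microsomes (mouse, rat or pooled human; final protein 0.4 mg/mL) in 0.1 M phosphate buffer pH 7.4, with and without 1 mM NADPH. Quenched with ice-cold acetonitrile containing internal standard, centrifuged, and supernatant analysed by LC–MS/MS. Parent remaining after 30 min expressed as percent.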
On the technique in general: Liver microsomes are a subcellular fraction often used to study metabolism.

Data set [5] in a line: Microsomal metabolic stability, mouse liver microsomes. In kind it is in vitro ADME. The note with it: pH 7.4. The method, boiled down: as §1
Data set [6] is described as follows: Microsomal metabolic stability, rat liver microsomes. The following applies: pH 7.4. In kind it is in vitro ADME. The method, boiled down:
as §1

Data set [7] can be described thus: Pharmacokinetic studies in rats. The note with it: rat, plasma, iv, 1 mg/kg. In kind it is in vivo.
Data set [8] is described as follows: P. berghei mouse model efficacy. The following applies: female, NMRI, plasma, po, 100 mg/kg. In kind it is in vivo, Plasmodium berghei (NMRI mice).
Data set [9] is described as follows: P. falciparum SCID mouse model efficacy. The format is in vivo, Plasmodium falciparum (NOD-scid IL-2Rγnull mice). The note with it: female, NOD-scid IL-2Rγnull, plasma, po, 25 mg/kg.
The nature of data set [10]: Solubility at pH 6.8. The note with it: pH 6.8, aqueous buffer. The format is physicochemical.
Data set [11] in a line: PAMPA parallel artificial membrane permeability assay. In kind it is in vitro ADME. The following applies: fraction absorbed. (In general: In PAMPA a lipid-coated filter parts donor from acceptor wells.)
The subject of data set [12] is P. falciparum NF54. The note with it: read-out: IC50 PfNF54; reference drugs; ref Singh et al. 33; cited from earlier work.
Data set [13] has as its system P. falciparum K1. The following applies: read-out: IC50 PfK1; reference drugs; ref Singh et al. 33; cited from earlier work.
Data set [14] has as its system Chinese hamster ovarian (CHO) cell line. The note with it: read-out: IC50 (CHO); reference drug; ref Singh et al. 33; cited from earlier work.
In data set [15] the test system is P. falciparum K1. Put plainly: In vitro antiplasmodium assay. The format is cell-based. The note with it: Plasmodium falciparum, K1, read-out: IC50 PfK1.
The test system of data set [16] is Chinese hamster ovarian (CHO) cell line. In words: Cytotoxicity MTT assay. In kind it is cell-based. The note with it: CHO cells, relative to 4-unsubstituted compound 3.
Setting [17] is: read-out: IC50 PfNF54, drug-sensitive NF54 strain, mean of ≥2 independent experiments.
Setting [18] is: Plasmodium falciparum, NF54, read-out: IC50 PfNF54, drug-sensitive NF54 strain, mean of ≥2 independent experiments.

Values after ≈ are worked out from the molar mass of the structure shown. Read-outs that look alike come from different tables or passages of the source.

Turning to `COC(=O)c1ccc2c(c1)nc(C1CCNCC1)n2Cc1ccccc1` [Compound 46d], in data set [1], the “in vitro antiplasmodium activity (in words)” value was “inactive”.

With `Cl.Clc1ccc2c(c1)nc(N1CCNCC1)n2Cc1ccccc1` [Compound 3], the solubility at 20 h in [2] (pH 2, simulated gastric fluid) is 150 µM; in data set [2] (pH 6.5, aqueous buffer) it was 140 µM. Further, the IC50 in data set [3] came to 0.009 µM. Also, the share remaining at 0.5 h, 0.1 μM in data set [4] turned out to be 74.4%; in [5] it was 63%; in data set [6], 42.1%. This compound also had a half-life in data set [7] of 1.98 h. Further, the area under the curve (AUC) in data set [8] was 377 µM·h; in data set [9], 86 µM·h. The highest concentration (Cmax) in [8] came out at 20.6 µM; in data set [9], 5.2 µM. This compound also came in with a solubility in data set [10] of 770 µM. For the same compound, the “PAMPA (%FA)” value in [11] was 99 %FA.

For `C[C@H]1[C@H](OC(=O)CCC(=O)O)O[C@@H]2O[C@@]3(C)CC[C@H]4[C@H](C)CC[C@@H]1[C@@]24OO3` [Artesunate], the figures for the IC50 in data set [12] and in data set [13] were 0.004 µM and 0.003 µM, respectively.

For the compound `Brc1ccc2c(c1)nc(N1CCNCC1)n2Cc1ccccc1` [Compound 16b, 1-Benzyl-5-bromo-2-(piperazin-1-yl)-1H-benzo[d]imidazole], the IC50 in data set [1] (setting [17]) is 0.0424 µM; in data set [3] it was 0.03 µM. Further, the amount remaining at 0.5 h, 0.1 μM in data set [4] turned out to be 88.2%; in data set [5], 94%; in [6], 89.8%.

Regarding `Cl.Clc1ccc2c(c1)nc(N1CCNCC1)n2CCc1ccccc1` [Compound 16g, 5-Chloro-1-phenethyl-2-(piperazin-1-yl)-1H-benzo[d]imidazole Hydrochloride], the IC50 in data set [1] (setting [18]) is above 1 µM. Further, the “in vitro antiplasmodium activity (in words)” value in [1] was “inactive”.

In [3], `NC1CCN(c2nc3cc(Cl)ccc3n2Cc2ccccc2)CC1` [Compound 28] showed an IC50 of 0.07 µM. Besides, the results for the share remaining at 0.5 h, 0.1 μM in data set [4], in data set [5] and in data set [6] were 80.9%, 76% and 39.9%, respectively.

Take `O=C1CN(c2nc3cc(Cl)ccc3n2Cc2ccccc2)CCN1` [Compound 17]: the IC50 in data set [1] (setting [18]) is above 1 µM; in [3], 2.3 µM.

Regarding `CC(=O)N1CCN(c2nc3cc(Cl)ccc3n2Cc2ccccc2)CC1` [Compound 18], the half-inhibitory concentration (IC50) was above 1 µM in data set [1] (setting [18]) and 0.39 µM in data set [3].

With `CCN(CC)CCCC(C)Nc1ccnc2cc(Cl)ccc12` (stereo not shown) [Chloroquine], the values for the IC50 in data set [12] and in data set [13] were 0.016 µM and 0.194 µM, respectively.

`Cl.c1ccc(Cn2c(N3CCNCC3)nc3ccccc32)nc1` [Compound 59]: in data set [1] (setting [18]), the IC50 is 9.77 µM. For the same compound, the “in vitro antiplasmodium activity (in words)” value in data set [1] was “inactive”.

`C[C@@H]1CN(c2nc3cc(Cl)ccc3n2Cc2ccccc2)C[C@H](C)N1` [Compound 27]: the IC50 in [3] was 0.017 µM. Also, the share remaining at 0.5 h, 0.1 μM in [4] is 23.2%; in data set [5], 31.3%; in data set [6], 36.5%.

On to `O=C(O)CN1CCN(c2nc3cc(Cl)ccc3n2Cc2ccccc2)CC1` [Compound 20], for which the IC50 in data set [1] (setting [18]) was above 10 µM. In addition, in data set [1], the “in vitro antiplasmodium activity (in words)” value was “inactive”. In [2] (pH 6.5, aqueous buffer), this compound showed a solubility at 20 h of 200 µM (≈ 77 µg/mL).

As to `Brc1ccc2c(c1)nc(C1CCNCC1)n2Cc1ccccc1` [Compound 46b], the fraction remaining at 0.5 h, 0.1 μM in data set [4] was 99.3%; in data set [5] it was 97.4%; in data set [6] it was 97.7%.

Take `CC[C@H]1CN2CCc3cc(OC)c(OC)cc3[C@@H]2C[C@@H]1C[C@H]1NCCc2cc(OC)c(OC)cc21` [Emetine]: in data set [14], the IC50 was 0.095 µM.

For `N#CCN1CCN(c2nc3cc(Cl)ccc3n2Cc2ccccc2)CC1` [Compound 19], the IC50 came out at 0.306 µM in data set [1] (setting [18]), 0.454 µM in data set [15] and 0.18 µM in [3]. The solubility at 20 h was above 150 µM in [2] (pH 2, simulated gastric fluid) and below 5 µM in data set [2] (pH 6.5, aqueous buffer). Further, the amount remaining at 0.5 h, 0.1 μM stood at 8.6% in [4], 2% in [5] and 1.2% in data set [6].

Take `Cc1ccc(Cn2c(N3CCC(C(=O)NCc4cccs4)CC3)nc3ccccc32)cc1` [Compound 26, 1-(1-(4-methylbenzyl)-1H-benzo[d]imidazol-2-yl)-N-(thiophen-2-ylmethyl)piperidine-4-carboxamide]: in data set [1] (setting [18]), the half-inhibitory concentration (IC50) was 0.6 µM. Moreover, the “in vitro antiplasmodium activity (in words)” value in [1] was “weakly active”. In [2] (pH 6.5, aqueous buffer), this compound returned a solubility at 20 h below 5 µM.

With `Clc1ccc2c(nc(N3CCNCC3)n2Cc2ccccc2)c1Br` [Compound 42k], the “fold more cytotoxic than 3” value in data set [16] is given as around 4 fold. Further, the share remaining at 0.5 h, 0.1 μM in [4] stood at 97.4%; in data set [5], 91.6%; in data set [6], 93.8%.

With `Cl.Clc1ccc2c(nc(N3CCNCC3)n2Cc2ccccc2)c1Cl` [Compound 42a], in data set [16], the “fold more cytotoxic than 3” value was around 4 fold. For the same compound, the IC50 in data set [3] came out at 0.59 µM. In addition, the share remaining at 0.5 h, 0.1 μM came out at 76.3% in data set [4], 72.5% in data set [5] and 66.1% in data set [6].

With `NCCCNc1nc2cc(Br)ccc2n1Cc1ccccc1` [Compound 41, N^1-(1-Benzyl-5-bromo-1H-benzo[d]imidazol-2-yl)propane-1,3-diamine], the results for the fraction remaining at 0.5 h, 0.1 μM in [4], in data set [5] and in data set [6] were 99.4%, 98.6% and 97%, respectively.

For `Cc1ccc(C(=O)N2CCN(c3nc4cc(Cl)ccc4n3Cc3ccccc3)CC2)cc1` [Compound 23], the IC50 in data set [1] (setting [18]) was above 10 µM. Besides, the “in vitro antiplasmodium activity (in words)” value in [1] is “completely inactive”.

Consider `Clc1ccc2c(c1)nc(N1CCOCC1)n2Cc1ccccc1` [Compound 16a, 4-(1-Benzyl-5-chloro-1H benzo[d]imidazol-2-yl)morpholine], for which, in data set [1] (setting [18]), the IC50 was above 1 µM.

For the compound `Cc1ccc(C(=O)N2CCN(c3nc4ccccc4n3C)CC2)cc1.Cl` [Compound 22], the IC50 in data set [1] (setting [18]) was above 10 µM. Moreover, in data set [1], the “in vitro antiplasmodium activity (in words)” value is “completely inactive”.

For `Cl.Cn1c(N2CCNCC2)nc2ccccc21` [Compound 60, 1-methyl-2-(piperazin-1-yl)-1H-benzo[d]imidazole hydrochloride], in [1] (Plasmodium falciparum, NF54, read-out: IC50 PfNF54), the IC50 was above 10 µM. Further, in data set [1], the “in vitro antiplasmodium activity (in words)” value was “inactive”.

As for `O=S(=O)(c1ccc(Cl)cc1)N1CCN(c2nc3cc(Cl)ccc3n2Cc2ccccc2)CC1` [Compound 25], the IC50 in [1] (setting [18]) was determined as 5.26 µM. The “in vitro antiplasmodium activity (in words)” value in data set [1] was “completely inactive”.

`FC(F)(F)c1ccc2c(c1)nc(N1CCNCC1)n2Cc1ccccc1` [Compound 14c] registered an IC50 in data set [3] of 0.15 µM. The fraction remaining at 0.5 h, 0.1 μM in data set [4] was 92.2%; in data set [5] it was 82%; in data set [6], 95.6%.

Regarding `NCCNc1nc2cc(Cl)ccc2n1Cc1ccccc1` [Compound 33, N^1-(1-benzyl-5-chloro-1H-benzo[d]imidazol-2-yl)ethane-1,2-diamine], the half-inhibitory concentration (IC50) in data set [3] was 2.2 µM. Also, the hERG safety window in [3] (hERG versus antiplasmodium activity) is reported as 10 fold. Moreover, the share remaining at 0.5 h, 0.1 μM in data set [4] worked out at 98.9%; in [5], 71.2%; in data set [6] it was 88%.

Turning to `O=C(NCCCNc1nc2ccccc2n1Cc1ccccc1)c1cc(Cl)cc(Cl)c1` [Compound 21], the IC50 in [1] (setting [18]) was 9.51 µM. Besides, the “in vitro antiplasmodium activity (in words)” value in [1] is “completely inactive”. In [2] (pH 2, simulated gastric fluid), this compound yielded a solubility at 20 h of 10 µM (≈ 4.53 µg/mL).

Take `c1ccc2c(c1)nc(N1CCNCC1)n2Cc1ccncc1` [Compound 14i]: the IC50 in data set [1] (setting [18]) is above 10 µM. Also, in [1], the “in vitro antiplasmodium activity (in words)” value is “inactive”.

On to `Clc1ccc2c(c1)nc(C1CCNCC1)n2Cc1ccccc1` [Compound 46a, 1-Benzyl-5-chloro-2-(piperidin-4-yl)-1H-benzo[d]imidazole], for which the IC50 amounted to 0.0379 µM in data set [1] (setting [17]) and 0.46 µM in data set [3]. The fraction remaining at 0.5 h, 0.1 μM in data set [4] was 91.8%; in data set [5] it was 97.6%; in data set [6], 92.9%.

Regarding `CS(=O)(=O)c1ccc2c(c1)nc(C1CCNCC1)n2Cc1ccccc1.Cl` [Compound 46e], in data set [1], the “in vitro antiplasmodium activity (in words)” value is “inactive”.

On to `c1ccc(Cn2c(N3CCNCC3)nc3cnccc32)cc1` [Compound 57b], for which the IC50 in [1] (setting [18]) was above 1 µM. Also, in data set [1], the “in vitro antiplasmodium activity (in words)” value was “inactive”.

As usually defined, the solubility is how much of the substance goes into solution per volume. Lower therefore signals little dissolved substance. Usually IC50 stands for the concentration at which inhibition is half-maximal. The term share remaining denotes the share of the starting amount still present when the sample was taken. Read a low share remaining as more turnover. One may read the half-life as the time needed for the level to fall by half in the phase considered. A lower half-life goes with fast loss. By AUC is commonly meant the area under the concentration-time curve, a measure of exposure. The low end stands for less exposure, the high end for more exposure. By Cmax is commonly meant the highest concentration seen after dosing.
